Results as given in ChEMBL document CHEMBL4118269 (J Med Chem, 2018).

Experiments:
in vitro [1] = settings: Sprague-Dawley, rat, liver microsomes
[2] = Half life in CD-1 mouse liver microsomes at 1 uM preincubated for 5 mins followed by NADPH addition measured up to 45 mins by LC-MS/MS analysis; type: ADME, microsome; settings: 0.75 h
Method in brief: (§1)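 Pooled liver microsomes (0.5 mg/mL; male CD-1 mouse, male Sprague Dawley rat, or mixed-gender human) with 1 μM compound in 100 mM potassium phosphate pH 7.4, 3 mM MgCl2, 37 °C with shaking. 5 min preincubation, then 1 mM NADPH. Aliquots at 0, 3, 7, 15, 25, 45 min quenched in cold CH3CN with carbamazepine internal standard, then LC/MS/MS. Triplicate; T1/2 = ln2/k from the slope of ln % remaining versus time.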

in vitro [3] = settings: Sprague-Dawley, rat, liver microsomes; remark: listed apart in the source
[4] = Half life in human liver microsomes at 1 uM preincubated for 5 mins followed by NADPH addition measured up to 45 mins by LC-MS/MS analysis; type: ADME, microsome; settings: 0.75 h
Method in brief: as §1

in vitro [5] = settings: human, liver microsomes
in vitro [6] = settings: CD-1, mouse, liver microsomes
[7] = Lipophilicity, log P of the compound; type: physicochemical; settings: octanol/water
[8] = molecular target: Lanosterol 14-alpha demethylase (Aspergillus) (UniProt B8NUK6+Q9P8R0+G4WW85); assay: Inhibition of Aspergillus fumigatus CYP51 assessed as reduction in [3-3H]eburicol 14alpha-demethylation at 0.75 uM preincubated for 60 secs followed by NADPH addition measured after 60 mins by RP-HPLC analysis relative to control
Method in brief: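 E. coli-expressed, purified CYP51 (0.5 μM) with rat NADPH-P450 reductase (1.0 μM), 100 μM dilauroylphosphatidylcholine, isocitrate dehydrogenase/isocitrate NADPH regeneration, in 50 mM K phosphate pH 7.2 with 10% glycerol and 0.1% Triton X-100. [3-3H]eburicol 25 μM final, inhibitor 0.75 μM final (1.5:1:50 inhibitor:enzyme:substrate), 37 °C. Started with 100 μM NADPH, 60 min, EtOAc extraction, radio-HPLC. Percent inhibition, triplicate, mean ± SD.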

in vitro [9] = settings: CD-1, mouse, liver microsomes; remark: listed apart in the source
in vitro [10] = settings: human, liver microsomes; remark: listed apart in the source
[11] = molecular target: Lanosterol 14-alpha demethylase (Candida albicans (strain SC5314 / ATCC MYA-2876) (Yeast), UniProt P10613); assay: Inhibition of Candida albicans CYP51 assessed as reduction in [3-3H]lanosterol 14alpha-demethylation at 0.75 uM preincubated for 60 secs followed by NADPH addition measured after 60 mins by RP-HPLC analysis relative to control; settings: 1 h
Method in brief: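 C. albicans CYP51 expressed in E. coli and purified, 0.5 μM, with 1.0 μM rat NADPH-P450 reductase, dilauroylphosphatidylcholine and isocitrate dehydrogenase/isocitrate regeneration in 50 mM potassium phosphate pH 7.2, 10% glycerol, 0.1% Triton X-100. Substrate 25 μM final; inhibitor:enzyme:substrate 1.5:1:50. 37 °C, started with 100 μM NADPH. Sterols extracted with EtOAc, radio-HPLC. Triplicate, mean ± SD.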

[12] = Half life in Sprague-Dawley rat liver microsomes at 1 uM preincubated for 5 mins followed by NADPH addition measured up to 45 mins by LC-MS/MS analysis; type: ADME, microsome; settings: 0.75 h
Method in brief: as §1

Chain of Lanosterol 14-alpha demethylase (P10613 whole entry): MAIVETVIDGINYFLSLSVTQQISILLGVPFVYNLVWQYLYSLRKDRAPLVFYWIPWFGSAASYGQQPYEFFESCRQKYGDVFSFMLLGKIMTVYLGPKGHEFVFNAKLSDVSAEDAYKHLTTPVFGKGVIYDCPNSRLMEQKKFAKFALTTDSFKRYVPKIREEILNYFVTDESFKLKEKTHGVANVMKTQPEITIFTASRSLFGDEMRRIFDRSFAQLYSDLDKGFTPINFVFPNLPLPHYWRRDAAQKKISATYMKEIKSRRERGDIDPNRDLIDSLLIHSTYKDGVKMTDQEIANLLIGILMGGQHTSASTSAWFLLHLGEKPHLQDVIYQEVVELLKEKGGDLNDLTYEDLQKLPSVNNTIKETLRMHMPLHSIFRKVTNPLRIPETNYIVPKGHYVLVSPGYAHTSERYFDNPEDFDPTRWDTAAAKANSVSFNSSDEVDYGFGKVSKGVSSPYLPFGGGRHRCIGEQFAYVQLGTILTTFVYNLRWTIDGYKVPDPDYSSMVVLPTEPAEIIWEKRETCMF

For `O=C(N[C@@H](Cn1ccnc1)c1ccc(Cl)cc1Cl)c1ccc(-c2nnc(-c3cc(F)cc(OCC(F)(F)F)c3)o2)cc1`, which CLint scaled at 0.75 h, 1 µM (in vitro [1]) is on record?
Its CLint scaled at 0.75 h, 1 µM is 50.4 mL/min/kg.

What about the t1/2 [2] of the same compound?
Its t1/2 is 65 min.

And the CLhep predicted at 0.75 h, 1 µM (in vitro [3])?
The CLhep predicted at 0.75 h, 1 µM was 29 mL/min/kg.

What about the t1/2 [4] of the same compound?
The t1/2 was 111 min.

And the CLhep predicted at 0.75 h, 1 µM (in vitro [5])?
Its CLhep predicted at 0.75 h, 1 µM is 7.33 mL/min/kg.

What about the CLint scaled at 0.75 h, 1 µM (in vitro [6]) of the same compound?
The CLint scaled at 0.75 h, 1 µM was 84.7 mL/min/kg.

What about the logP [7] of the same compound?
Its logP is 5.58.

What about the inhibition [8] of the same compound?
The inhibition was 51%.

And the CLhep predicted at 0.75 h, 1 µM (in vitro [9])?
Its CLhep predicted at 0.75 h, 1 µM is 43.6 mL/min/kg.

And the CLint scaled at 0.75 h, 1 µM (in vitro [10])?
The CLint scaled at 0.75 h, 1 µM was 11.3 mL/min/kg.

What about the inhibition at 0.75 µM [11] of the same compound?
The inhibition at 0.75 µM was 65%.

And the t1/2 [12]?
Its t1/2 is 56 min.

Which results are given for `O=C(N[C@@H](Cn1ccnc1)c1ccc(Cl)cc1Cl)c1ccc(-c2nnc(-c3ccc(Cl)c(Cl)c3)o2)cc1`?
CLint scaled at 0.75 h, 1 µM (in vitro [1]): 70 mL/min/kg; t1/2 [2]: 51 min; CLhep predicted at 0.75 h, 1 µM (in vitro [3]): 35 mL/min/kg; t1/2 [4]: 110 min; CLhep predicted at 0.75 h, 1 µM (in vitro [5]): 7.39 mL/min/kg; CLint scaled at 0.75 h, 1 µM (in vitro [6]): 107 mL/min/kg; logP [7]: 5.68; inhibition [8]: 55%; CLhep predicted at 0.75 h, 1 µM (in vitro [9]): 49 mL/min/kg; CLint scaled at 0.75 h, 1 µM (in vitro [10]): 11.4 mL/min/kg; inhibition at 0.75 µM [11]: 92%; t1/2 [12]: 40 min

Which results are given for `CS(=O)(=O)c1ccc(-c2nnc(-c3ccc(C(=O)N[C@@H](Cn4ccnc4)c4ccc(Cl)cc4Cl)cc3)o2)cc1Cl`?
CLint scaled at 0.75 h, 1 µM (in vitro [1]): 104 mL/min/kg; t1/2 [2]: 97 min; CLhep predicted at 0.75 h, 1 µM (in vitro [3]): 42 mL/min/kg; t1/2 [4]: 134 min; CLhep predicted at 0.75 h, 1 µM (in vitro [5]): 6.45 mL/min/kg; CLint scaled at 0.75 h, 1 µM (in vitro [6]): 56 mL/min/kg; logP [7]: 3.83; inhibition [8]: 32%; CLhep predicted at 0.75 h, 1 µM (in vitro [9]): 34.5 mL/min/kg; CLint scaled at 0.75 h, 1 µM (in vitro [10]): 9.31 mL/min/kg; inhibition at 0.75 µM [11]: 53%; t1/2 [12]: 27 min

Which CLint scaled at 0.75 h, 1 µM (in vitro [1]) does the source give for `O=C(N[C@@H](Cn1ccnc1)c1ccc(Cl)cc1Cl)c1ccc(-c2nnc(-c3cccc(-c4ccccn4)c3)o2)cc1` here?
The CLint scaled at 0.75 h, 1 µM was 68 mL/min/kg.

What about the t1/2 [2] of the same compound?
Its t1/2 is 36 min.

And the CLhep predicted at 0.75 h, 1 µM (in vitro [3])?
Its CLhep predicted at 0.75 h, 1 µM is 35 mL/min/kg.

What about the t1/2 [4] of the same compound?
The t1/2 was 95 min.

What about the CLhep predicted at 0.75 h, 1 µM (in vitro [5]) of the same compound?
The CLhep predicted at 0.75 h, 1 µM was 8.06 mL/min/kg.

And the CLint scaled at 0.75 h, 1 µM (in vitro [6])?
Its CLint scaled at 0.75 h, 1 µM is 152 mL/min/kg.

What about the logP [7] of the same compound?
The logP was 5.33.

What about the inhibition [8] of the same compound?
Its inhibition is 34%.

And the CLhep predicted at 0.75 h, 1 µM (in vitro [9])?
Its CLhep predicted at 0.75 h, 1 µM is 56 mL/min/kg.

And the CLint scaled at 0.75 h, 1 µM (in vitro [10])?
Its CLint scaled at 0.75 h, 1 µM is 13.1 mL/min/kg.

And the inhibition at 0.75 µM [11]?
Its inhibition at 0.75 µM is 77%.

And the t1/2 [12]?
Its t1/2 is 41 min.

Which logP [7] does the source give for `O=C(N[C@@H](Cn1ccnc1)c1ccc(Cl)cc1Cl)c1ccc(-c2nnc(-c3ccc(N4CCOCC4)cc3)o2)cc1` here?
Its logP is 4.45.

And the inhibition [8]?
Its inhibition is 3%.

What about the inhibition at 0.75 µM [11] of the same compound?
The inhibition at 0.75 µM was 29%.

Which CLint scaled at 0.75 h, 1 µM (in vitro [1]) does the source give for `O=C(N[C@@H](Cn1ccnc1)c1ccc(Cl)cc1Cl)c1ccc(-c2nnc(-c3cccc(Br)c3)o2)cc1` here?
Its CLint scaled at 0.75 h, 1 µM is 27 mL/min/kg.

What about the t1/2 [2] of the same compound?
The t1/2 was 43 min.

And the CLhep predicted at 0.75 h, 1 µM (in vitro [3])?
The CLhep predicted at 0.75 h, 1 µM was 19 mL/min/kg.

What about the t1/2 [4] of the same compound?
Its t1/2 is 132 min.

And the CLhep predicted at 0.75 h, 1 µM (in vitro [5])?
The CLhep predicted at 0.75 h, 1 µM was 6.53 mL/min/kg.

And the CLint scaled at 0.75 h, 1 µM (in vitro [6])?
The CLint scaled at 0.75 h, 1 µM was 126 mL/min/kg.

And the logP [7]?
Its logP is 5.4.

And the inhibition [8]?
The inhibition was 41%.

What about the CLhep predicted at 0.75 h, 1 µM (in vitro [9]) of the same compound?
Its CLhep predicted at 0.75 h, 1 µM is 55 mL/min/kg.

What about the CLint scaled at 0.75 h, 1 µM (in vitro [10]) of the same compound?
Its CLint scaled at 0.75 h, 1 µM is 9.47 mL/min/kg.

And the inhibition at 0.75 µM [11]?
Its inhibition at 0.75 µM is 84%.

And the t1/2 [12]?
Its t1/2 is 106 min.
